The record followed here is ChEMBL document CHEMBL1158834, “Cytotoxic clerodane diterpenoids from Casearia membranacea” (2005).

Each structure is given as a SMILES string. ≈ marks a conversion by molar mass, not a printed value.

What all share (assay type): functional
Assay [1] deals with DLD-1. Put plainly: Cytotoxicity against human DLD1 cells after 3 days by methylene blue staining. Conditions: DLD-1, 72 h, read-out: ED50 (the source's name). The procedure, abridged:
(§1)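 Cells grown in RPMI-1640 at 37 °C, 5% CO2, seeded at 2880 cells/well for 3 h, then given sample (prepared at 1, 10, 40 and 100 µg/mL) for 3 days at 37 °C. Fixed in 10% formaldehyde/0.9% saline, stained with 1% methylene blue in 0.01 M borate, eluted with EtOH/0.1 M HCl, A650 read. ED50 is the concentration halving absorbance versus untreated cells.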

The nature of assay [2]: Cytotoxicity against human medulloblastoma cells after 3 days by methylene blue staining. Conditions: Medulloblastoma cell, 72 h, read-out: ED50 (the source's name). The procedure, abridged:
as §1

Assay [3] concerns KB. Put plainly: Cytotoxicity against human KB cells after 3 days by methylene blue staining. Conditions: 72 h, read-out: ED50 (the source's name). Put shortly: as §1

Regarding `C=CC(=C)CC[C@]1(C)[C@H]2C[C@H](OC(=O)C(C)CC)C=C3[C@H](OC(C)=O)O[C@H](OC(C)=O)[C@@]32[C@H](O)C[C@@H]1C` (relative stereo), the EC50 in assay [1] amounted to 1.18 mg/L (≈ 2.28 µM); in assay [2], 1.93 mg/L (≈ 3.72 µM); in assay [3], 3.6 mg/L (≈ 6.94 µM).

Take `C=CC(=C)CC[C@]1(C)[C@H]2C[C@H](OC(=O)C(C)CC)C=C3[C@H](OC(=O)CCC)O[C@H](OC(C)=O)[C@@]32[C@H](O)[C@H](OC(C)=O)[C@@H]1C` (stereo partly drawn) [CASEAMEMBRIN D]: the EC50 in assay [1] turned out to be 1.81 mg/L (≈ 2.99 µM); in assay [2], 2.42 mg/L (≈ 4 µM); in assay [3], 5.57 mg/L (≈ 9.21 µM).

On to `C=CC(=C)CC[C@]1(C)[C@H]2C[C@H](OC(=O)C(C)CC)C=C3[C@H](OC(C)=O)O[C@H](OC(C)=O)[C@@]32[C@H](OC(=O)CCC)C[C@@H]1C` (stereo partly drawn) [CASEAMEMBRIN M], for which the EC50 in assay [1] worked out at 14.2 mg/L (≈ 24.1 µM); in assay [2], 14.4 mg/L (≈ 24.5 µM); in assay [3], 18.4 mg/L (≈ 31.3 µM).

For the compound `C=CC(=C)CC[C@]1(C)[C@H]2C[C@H](OC(=O)CCC)C=C3[C@H](OC(C)=O)O[C@H](OC(C)=O)[C@@]32[C@H](O)[C@H](OC(C)=O)[C@@H]1C` [CASEAMEMBRIN N], the EC50 in assay [1] was determined as 4.37 mg/L (≈ 7.77 µM); in assay [2], 3.27 mg/L (≈ 5.81 µM); in assay [3], 8.94 mg/L (≈ 15.9 µM).

In the case of `C=CC(=C)CC[C@]1(C)[C@H]2C[C@H](OC(=O)CC(C)C)C=C3[C@H](OC(C)=O)O[C@H](OC(C)=O)[C@@]32[C@H](O)[C@H](OC(C)=O)[C@@H]1C` [CASEAMEMBRIN O], the EC50 in assay [1] stood at 2.54 mg/L (≈ 4.4 µM); in assay [2], 1.94 mg/L (≈ 3.36 µM); in assay [3], 6.94 mg/L (≈ 12 µM).

Turning to `CO[C@@]12[C@H](COC(N)=O)C3=C(C(=O)C(C)=C(N)C3=O)N1C[C@@H]1N[C@@H]12` [MITOMYCIN], the EC50 in assay [1] was found to be 0.1 mg/L (≈ 0.299 µM); in assay [2], 0.1 mg/L (≈ 0.299 µM); in assay [3], 0.13 mg/L (≈ 0.389 µM).
